# GPR7 antagonist – human neuropeptides B/W receptor 1 antagonism; inhibition, % at 4.4 µM; actives 1.1% (n = 290,000); GPR7-expressing cells, fluorescence antagonist assay; in the data active = inhibition above about 16%, passing the limit was not always enough;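 note: cells stimulated with the agonist NPW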
# TAAR1 agonist – human TAAR1 agonism; CHO RD-HGA16 TAAR1, Fluo-8 calcium fluorescence; vehicle wells 0%, saturating PEA agonist 100%; activation, % at 3 µM; actives 0.99% (n = 360,000); AID 624467; Q96RJ0;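 active = activation above the mean activation of all test compounds in the run plus 3 SD, cut at about 38% in these data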
#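 Signal – calcium-sensitive Fluo-8 signal, excitation 470-495, emission 515-575 nm · System – RD-HGA16 (CHO) cells co-expressing Gα16 and hTAAR1 · Incubation – 17-24 h seeding, 75 min 37 °C dye, 30 min RT · Compound dosing – 3 µM single concentration · Repeats – no replicates (n 1)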
# CHO parental Ca – signal in parental CHO cells, OX1R antagonist counter-screen; inhibition, % at 5.6 µM; AID 463079; actives 0.63% (n = 330,000); parental CHO-K1, ATP-induced calcium, Fluo-8 fluorescence;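 active = inhibition above that plate's mean sample inhibition plus 3 SD, cut at about 26% in these data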
#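 Assay system: untransfected parental CHO cell line. Also added: ATP agonist challenge. Dosing: one dose, 5.6 µM nominal. Measured by: Fluo-8 fluorescence. Read-out: % inhibition. Benchmarks: ATP wells versus no-ATP DMSO wells. Repeats: no replicates.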
# OX1R antag-1 – blocks the human orexin 1 receptor | OX1R-expressing cells, FRET antagonist read-out | actives 1.8% (n = 330,000) | inhibition, % at 6.6 µM | O43613 | AID 485270; in the data active = inhibition mostly above about 38%, no sharp cut-off; inactive = mostly below about 40%
# Target sequence (O43613 whole entry, looked up): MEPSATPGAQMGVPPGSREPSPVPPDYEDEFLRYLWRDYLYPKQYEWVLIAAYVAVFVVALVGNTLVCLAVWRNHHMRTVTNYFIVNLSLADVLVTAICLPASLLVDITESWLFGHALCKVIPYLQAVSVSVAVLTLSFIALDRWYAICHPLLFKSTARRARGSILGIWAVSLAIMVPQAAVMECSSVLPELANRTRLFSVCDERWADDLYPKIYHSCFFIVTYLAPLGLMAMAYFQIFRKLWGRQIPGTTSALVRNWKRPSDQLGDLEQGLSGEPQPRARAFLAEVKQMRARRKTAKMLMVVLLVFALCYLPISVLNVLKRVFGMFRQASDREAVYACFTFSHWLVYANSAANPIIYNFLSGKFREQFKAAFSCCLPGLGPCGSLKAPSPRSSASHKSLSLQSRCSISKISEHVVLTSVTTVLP
# TAAR1 antagonist – antagonists of human TAAR1 | Q96RJ0 | CHO RD-HGA16 TAAR1, Fluo-8 calcium fluorescence, antagonist | actives 1.5% (n = 360,000) | inhibition, % at 3 µM | AID 624466;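 active = inhibition above a per-plate cutoff, the mean inhibition of test compounds on that plate plus 3 SD, cut at about 49% in these data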
#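 System: CHO RD-HGA16 cells bearing hTAAR1. Reagent: EC80 β-phenethylamine stimulus. Schedule: seeding 17-24 h prior, 75-min 37 °C, 30-min RT dye loading. Signal: Fluo-8 intracellular calcium dye fluorescence, real-time kinetic reads. Read-out: % inhibition from peak post-agonist over basal fluorescence ratio. Benchmarks: vehicle wells and EC80 agonist wells. Replicates: n of 1.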
# OX1R antag-2 – blocks the human orexin 1 receptor. inhibition, % at 5 µM. O43613. CHO/OX1R cells, Fluo-8 calcium fluorescence, orexin A. AID 434989. actives 0.43% (n = 330,000);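 active = inhibition above its plate's threshold, mean inhibition of all tested compounds on the plate plus 3 SD, cut at about 37% in these data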
# TAAR1 nonsel count – nonselective antagonist in TAAR1 antagonist counter-screen; shares compounds with TAAR1 antagonist; counterscreen cell line, calcium fluorescence, antagonist mode; inhibition, % at 3 µM; actives 77% (n = 2,400); AID 651780; in the data active = inhibition above about 22%;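 note: CHO-Ga16 host cells stimulated with ATP at an EC80 level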
# TAAR1 ant conf – confirmation of human TAAR1 antagonists. AID 651785. actives 40% (n = 2,400). inhibition, % at 3 µM. TAAR1-expressing cells, fluorescence antagonist read-out. shares compounds with TAAR1 antagonist; in the data active = inhibition above about 49%;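 note: CHO-Ga16 host cells challenged with agonist PEA near its EC80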
# Ga16 ag counter – counter-screen for TAAR1 antagonists: nonselective Ga16 agonists. AID 651953. shares compounds with TAAR1 antagonist. Ga16-expressing cells, calcium fluorescence, agonist counterscreen. activation, % at 3 µM. actives 18% (n = 2,400); in the data active = activation above about 12%
# TAAR1 ag count – activates human TAAR1 in antagonist counter-screen | actives 2% (n = 2,400) | shares compounds with TAAR1 antagonist | activation, % at 3 µM | hTAAR1 cell line, fluorescence activation, agonist mode; in the data active = activation above about 37%;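 note: CHO cells stably expressing TAAR1 with calcium dye readout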
# Hits are given with their value; n = inactive; x = not tested or not shown. Only some compounds are listed: those with a hit (about 4.5% of all), similar ones and a draw of the others.
SMILES,GPR7 antagonist,TAAR1 agonist,CHO parental Ca,OX1R antag-1,TAAR1 antagonist,OX1R antag-2,TAAR1 nonsel count,TAAR1 ant conf,Ga16 ag counter,TAAR1 ag count
COc1ccc(-c2cc(C(=O)NCc3ccco3)c3ccccc3n2)cc1,n,n,n,n,49,n,n,n,n,n
Cc1cccn2c(=O)nc(SCC(=O)N3CCC(Cc4ccccc4)CC3)nc12,x,n,n,n,n,n,x,x,x,x
CCOC(=O)c1csc(-c2ccc(OC)c(OC)c2)n1,n,n,n,n,n,n,x,x,x,x
CC1CCCCC12NC(=O)N(CC(=O)N1CCN(S(=O)(=O)c3ccc(Cl)s3)CC1)C2=O (stereo not drawn),x,n,x,x,n,x,x,x,x,x
COc1ccc2nc(-c3ccc(CN4CCC(c5nc6ccccc6[nH]5)CC4)cc3)c(-c3ccccc3)nc2c1,x,n,x,x,76,x,34,n,n,n
CCC(=O)N(C)C[C@H]1Oc2cc(-c3ccccc3F)ccc2S(=O)(=O)N([C@H](C)CO)C[C@H]1C,x,n,x,x,n,x,x,x,x,x
CC(C)OC(=O)N(C)C[C@@H]1OCc2cn(nn2)CCCC(=O)N([C@@H](C)CO)C[C@H]1C,x,n,x,x,n,x,x,x,x,x
CSCCC(C(=O)NCc1ccccc1)n1c(-c2ccc3c(c2)CCO3)nc2ccccc21 (stereo not drawn),x,n,x,x,n,x,x,x,x,x
COc1cccc(C(=O)NCC2CCCN2S(=O)(=O)c2cccs2)c1 (stereo not drawn),x,n,n,n,n,n,x,x,x,x
COC(=O)c1oc2c(c1C)C1(CCC2)SCCS1,n,n,n,n,95,n,n,83,n,n
CCN(Cc1ccccc1)c1cc2c(c3c1ccn3C)C1CCC2C1 (stereo not drawn),x,n,x,x,n,x,x,x,x,x
COC(=O)C1=C(C)N(Cc2ccc(C(F)(F)F)cc2)C(=NCc2ccc3c(c2)OCO3)NC1c1cccc(Cl)c1 (stereo not drawn),x,n,x,x,49,x,31,n,14,n
COc1cc(/C=N/NC(=O)c2cccnc2)ccc1OC(=O)c1ccc2c(c1)OCO2,n,n,n,n,54,n,26,n,n,n
CC(=O)c1cc(Cl)ccc1OCc1cccc(S(=O)(=O)N2CCOCC2)c1,x,n,n,n,91,n,35,55,13,n
COCCNC(=O)C1(C)CCCN(C(=O)c2cc(OC)c(OC)c(OC)c2)C1 (stereo not drawn),x,n,x,x,n,x,x,x,x,x
COc1ccccc1N(Cc1ccccc1)S(=O)(=O)c1cccc(C(=O)Nc2ccccn2)c1,n,n,n,n,75,n,n,n,n,n
CC1CCCN(S(=O)(=O)c2ccc(NC(=O)CN3CCN(C)CC3)cc2)C1 (stereo not drawn),n,n,n,n,n,n,x,x,x,x
O=C(NCCN1CCOCC1)c1ccccc1N1C(=O)[C@@H]2Cc3c([nH]c4ccccc34)C(c3ccc(F)cc3)N2C1=O (stereo partly drawn),n,n,n,n,50,n,n,n,n,n
COc1ccccc1NC(=O)C/C(N)=N/OCC(=O)Nc1cccc(Cl)c1,x,n,n,n,n,n,x,x,x,x
O=C(NNC(=O)c1cccc(S(=O)(=O)Nc2ccccc2F)c1)c1ccncc1,x,n,x,x,n,x,x,x,x,x
O=c1c2ccccc2nc(COc2ccccc2)n1/N=C/c1ccc(O)c(O)c1,n,n,n,n,68.3,n,n,n,n,n
Brc1ccc2nc(-c3ccc(CN4CCC5(CC4)CNc4ccccc45)cc3)c(-c3ccccc3)nc2c1,x,n,x,x,49,x,26,n,n,n
O=C(O)c1ccc(NCc2ccncc2)cc1,n,n,n,n,n,n,x,x,x,x
CN(CCOc1ccc(Cl)cc1)C(=O)c1cc(-c2ccco2)nc2ccccc12,x,n,n,n,74,n,40,59,n,n
C#CCOCCOCCOCCNc1nc(N2CCN(C(=O)[C@H](CCCN=C(N)N)n3cc(C(N)[C@@H](C)CC)nn3)CC2)nc(N2CCN(C(=O)[C@H](CCCCN)n3cc([C@@H](N)[C@H](C)CC)nn3)CC2)n1 (stereo partly drawn),x,n,n,n,109,n,n,n,n,n
Cc1ccc(-n2c(C)cc(/C=N/Nc3ccc([N+](=O)[O-])cn3)c2C)cc1,n,x,n,n,x,n,n,x,n,x
COc1cc(NC(=O)c2cc3ccccc3o2)ccc1NC(=O)c1ccco1,n,n,n,n,64,n,26,51,n,n
C=CCN1C(c2ccc(Br)cc2)=CS/C1=C(\C#N)c1nnc(N2CCOCC2)n1-c1ccccc1,x,n,x,x,58,x,24,n,n,n
